High-throughput results from PubChem.
bIAP inhibitor: blocks bovine intestinal alkaline phosphatase activity; inhibition, % at 20 µM; AID 1019; purified bovine IAP, CDP-star luminescence, 30 min; 190,000 tested, under 10 active;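 active = over 50% inhibition of intestinal alkaline phosphatase at 20 µM in the single-dose screen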
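Assay system: bovine IAP enzyme; medium: DEA buffer 100 mM, pH 9.8, with MgCl2 1.0 mM, ZnCl2 0.02 mM; doses: 20 µM single dose; incubation: enzyme reaction for 30 min at room temperature; detection: CDP-star luminescence signal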
hIAP inh: blocks human intestinal alkaline phosphatase. purified IAP, CDP-Star luminescence, 30 min. inhibition, % at 10 µM. 330,000 compounds, 0.12% hits. AID 2544;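 active = inhibition reaching a set limit with compound at 10 µM in the primary screen, cut at about 35% in these data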;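 also: plate controls were DMSO wells with enzyme for no effect and no-enzyme buffer wells for full effect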
Target sequence (P09923 whole entry, looked up): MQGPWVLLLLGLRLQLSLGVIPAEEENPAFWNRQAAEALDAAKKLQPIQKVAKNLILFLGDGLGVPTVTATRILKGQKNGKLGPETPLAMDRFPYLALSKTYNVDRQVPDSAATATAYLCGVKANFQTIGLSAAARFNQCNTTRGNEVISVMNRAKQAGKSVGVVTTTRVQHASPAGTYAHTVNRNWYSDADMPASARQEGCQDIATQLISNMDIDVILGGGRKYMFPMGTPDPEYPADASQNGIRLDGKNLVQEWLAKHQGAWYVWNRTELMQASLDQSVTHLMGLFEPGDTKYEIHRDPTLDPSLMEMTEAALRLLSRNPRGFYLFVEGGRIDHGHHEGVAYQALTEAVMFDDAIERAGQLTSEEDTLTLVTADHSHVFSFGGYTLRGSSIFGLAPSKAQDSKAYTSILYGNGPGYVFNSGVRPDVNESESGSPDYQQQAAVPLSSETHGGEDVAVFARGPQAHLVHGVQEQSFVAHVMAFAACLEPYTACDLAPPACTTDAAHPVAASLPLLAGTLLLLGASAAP
hIAP act: human IAP activation; 330,000 compounds, 0.16% hits; P09923; activation factor at 10 µM; purified human IAP, CDP-Star luminescence, 30 min; stronger effect = higher value; 1 = vehicle-only enzyme, 0 = enzyme-free background;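 active = activation factor of the enzyme at least 2-fold when tested at 20 µM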
mIAP act: increases mouse intestinal alkaline phosphatase activity; muIAP, CDP-Star luminescence, 30 min; stronger effect = higher value; 1 = vehicle-only enzyme signal, 0 = enzyme-free wells; activation factor at 10 µM; 330,000 compounds, 0.24% hits; AID 2805;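 active = activation factor of at least 2 at 20 µM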
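Assay system: mouse IAP enzyme; reagent: chemiluminescent substrate CDP-Star; dosing: test compounds delivered from DMSO solution; schedule: 30 min at room temperature; measured by: luminescence from enzymatic CDP-Star hydrolysis; controls: DMSO-only wells and no-enzyme negative control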
mIAP block: blocks mouse intestinal alkaline phosphatase; purified mouse IAP, CDP-Star luminescence, 30 min; 330,000 compounds, 0.2% hits; inhibition, % at 10 µM;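 active = inhibition of at least 40% at 10 µM in the primary screen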;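 also: plate controls were DMSO with enzyme for no effect and no enzyme wells for full effect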
bIAP activator: intestinal alkaline phosphatase (bovine) activation; purified bovine IAP, CDP-star luminescence, 30 min; stronger effect = higher value; fold of DMSO-control signal, blank-subtracted; activation factor at 20 µM; 200,000 compounds, 0.17% hits; AID 1016;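 active = activation factor of 2 or more at 20 µM, a signal rise over negative controls twice the positive control's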
hIAP act conf: human IAP activation confirmation; shares compounds with hIAP act; purified IAP, CDP-Star luminescence, 30 min; stronger effect = lower value; activation (%Activity, negative = activation), % at 8.3 µM; 880 compounds, 10% hits; AID 434926;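 active = at least twofold enzyme activation in any of six single-dose repeats, which the averaged readout prints as negative percent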
* marks the source's active call; other numbers are inactive results; x = no result shown. This is a sample that favours compounds with a hit; in the whole collection about 0.72% have one here.

SMILES	bIAP inhibitor	hIAP inh	hIAP act	mIAP act	mIAP block	bIAP activator	hIAP act conf
Nc1oc2ccccc2c(=O)c1C=O	7	73*	0.27	0.89	11	0.9	15
Cc1cccc(NC(=O)c2cc(-c3cc(Cl)ccc3O)n[nH]2)c1	x	-103	2*	1.2	-18	x	-4
CC(=O)Nc1ccc(NC(=O)C(C)n2nc([N+](=O)[O-])c(Br)c2C)cc1 (centres undefined)	4	1	0.99	0.92	8	1	x
CC(=O)Nc1ccc(S(=O)(=O)NC(CC(=O)O)c2ccc(OC(C)C)cc2)cc1 (centres undefined)	6	-4	1	1	-4	0.9	x
CCn1c(Oc2ccc(F)cc2)nc2c1c(=O)n(C)c(=O)n2C	-7	3	0.97	0.98	2	1.1	x
Nc1nc(NCCCN2CCOCC2)nc(Nc2cccc(F)c2)c1[N+](=O)[O-]	x	36*	0.64	0.88	12	x	-18
Cc1ccc(C)c(NC(=O)c2cc(-c3cc(C)ccc3O)n[nH]2)c1	x	-121	2.2*	1.1	-12	x	-58
CCOC(=O)CN1N=C(/C=C/c2ccc(OCC)cc2)CCC1=O	1	14	0.85	0.94	6	1	x
Cc1ccc(C(C)NC(=S)NCc2ccc(F)cc2)cc1C (centres undefined)	x	10	0.9	1.9	-94	x	x
CN(Cc1cnn(C)c1)C(=O)C1CCC(=O)N(Cc2cccc(F)c2)C1 (centres undefined)	x	45*	0.55	0.99	1	x	-58
COc1cccc(C(O)c2nc3ccccc3n2C(C)C)c1OC (centres undefined)	x	-25	1.2	1	-4	x	x
O=C(NCc1ccccn1)C(=O)Nc1nc(-c2ccccc2)cs1	x	-116	2.2*	1	-5	x	-60
COc1cccc(/C=N/NC(=O)CNC(=O)COc2ccccc2)c1O	x	-52	1.5	1	-2	x	x
COc1ccc(CNC(=O)c2csc(Cc3ccccc3)n2)cc1	9	-105	2*	0.9	10	0.9	9
Cc1ccc(C)c(CN2CCC(CNC(=O)CCc3nnc4ccc(N5CCCCC5)nn34)CC2)c1	x	5	0.95	1	0	x	x
O=C1Nc2ccccc2/C1=N\N=C\c1ccc(O)c(O)c1	x	35*	0.65	0.64	36	x	62
Cc1ccc(C(=O)NC(=S)NNC(=O)c2ccccc2O)cc1	x	-139	2.4*	0.7	30	x	18
O=C1/C(=C/c2ccc(O)c([N+](=O)[O-])c2)SC(=S)N1Cc1ccccc1	42	-2	1	0.73	26	0.6	x
O=C1C(C23CC4CC(CC(C4)C2)C3)C(=O)N(c2ccccc2)N1c1ccccc1	-1	18	0.82	0.95	5	1	x
CC1=NN(c2nc3ccccc3[nH]2)C(=O)/C1=C/N(C)C	-15	-128	2.3*	1.1	-6	1.1	-57*
N#CCN1C(=S)N=C(Nc2cccc(Cl)c2)C12CCCCC2	-2	-106	2.1*	1.1	-13	1	-55*
Cc1cc(C)c2nc(SCC(=O)NNC(=O)c3ccco3)c(C)cc2c1	-8	-103	2*	0.97	3	1.1	-59*
COc1ccccc1N1CCN(C(=S)NC(=O)/C=C/c2ccc(F)cc2)CC1	x	10	0.9	0.92	8	x	x
COc1cccc(CNS(=O)(=O)c2cccc(S(=O)(=O)N3CCOCC3)c2)c1	10	-1	1	1.1	-8	0.9	x
CCCC(CCC)C(=O)O	x	5	1.1	1.1	0	x	x
SMILES	bIAP inhibitor	hIAP inh	hIAP act	mIAP act	mIAP block	bIAP activator	hIAP act conf
CN1CCc2c1nc1ccccc1c2N (tested in a mixture with another compound)	x	38*	0.61	1	-1	x	1
Nc1nc(-c2ccccc2)c(N=Nc2cccc3ccccc23)s1	0	35*	0.65	0.69	30	1	15
CN(C)c1ccc(NC(=O)Nc2cccc(Cl)c2)cc1	4	13	0.87	1.2	-20	1	x
CCCCN(Cc1cc2ccccc2[nH]c1=O)S(=O)(=O)c1ccc(C)cc1	x	-2	1	0.97	3	x	x
Cc1c(CCOC(=O)C23CC4CC(CC(C)(C4)C2)C3)sc[n+]1Cc1ccccc1	36	5	0.95	0.57	43*	0.6	x
COc1cccc(C2c3c(-c4cc(Cl)c(C)cc4O)n[nH]c3C(=O)N2Cc2cccnc2)c1 (centres undefined)	-15	-137	2.4*	1.2	-16	1.2	-18
COc1cccc(/C=N/NC(=O)c2cc(-c3cccn3C)n[nH]2)c1O	-2	-145	2.4*	0.64	36	1	-1
Cc1ccsc1C(=O)NNC(=S)NC1CCCCC1	x	-127	2.3*	0.97	3	x	49
CC(Cc1cccs1)NC(=S)Nc1ccccc1 (centres undefined)	5	9	0.91	1.1	-10	1	x
CC(C)CN(C(=O)c1ccc(=O)n(C)n1)c1c(N)n(Cc2ccccc2)c(=O)[nH]c1=O	x	0	1	1.1	-7	x	x
C/C(=N/NC(=O)c1cc(-c2ccc(Br)s2)[nH]n1)c1ccco1	-4	-114	2.1*	0.95	5	1	-3
Cn1c(CNS(=O)(=O)c2cccc(Cl)c2)cc(=O)n(C)c1=O	x	22	0.78	0.96	4	x	x
O=C(O)/C(=C\c1ccccc1)c1ccc2ccccc2c1	x	38*	0.62	1.1	-5	x	6
CCN(CCNC(=O)C1CCN(Cc2nc(-c3ccc(Cl)cc3)oc2C)CC1)c1ccccc1	-60	13	0.87	1.4	-35	1.6	x
CNC(=O)CSc1nc2nn(-c3ccccc3)c(=O)c-2c2n1CCCCC2	5	-1	1	1	-5	1	x
CCOC(=O)c1c(C)[nH]c(C(=O)N/N=C\c2ccccc2O)c1C	-18	x	x	x	x	1.2	x
Cc1cccc2cc(CN(Cc3ccc(F)cc3)C(=O)N3CCOCC3)c3nnnn3c12	6	14	0.85	0.98	2	0.9	x
COc1ccccc1/C=C1\S/C(=N/NC(=O)c2cccc(Br)c2)NC1=O	-5	-145	2.5*	1	-1	1.1	2
CC(NC(=S)NC1CCCCC1)c1ccccc1 (centres undefined)	x	4	0.96	1.2	-17	x	x
COC(=O)c1cc(OC)c(OC)cc1NC(=O)CSc1nnc(-c2cccnc2)n1C	1	-115	2.1*	1.1	-9	1	-12
O=c1oc(-c2ccc(O)c(O)c2)cc2cc(O)cc(O)c12	x	69*	0.31	0.65	35	x	25
CC1(C)C[C@@H](O)CC2(C1)C[C@]1(C)CC(O)[C@H]2C(C)(C)C1 (some centres undefined)	x	-105	2.1*	0.94	6	x	-93*
COc1ccccc1[C@H]1C(c2cccc(C)c2)=NN(c2ccccc2)[C@@H]1CO	x	x	x	1.6	-75	x	x
